# Laboratory results as given in ChEMBL document CHEMBL3352173, “Optimization of pyrrolamide topoisomerase II inhibitors toward identification of an antibacterial clinical candidate (AZD5099)” (J Med Chem, 2014).
# How the values were obtained:
# [1] = system: Moraxella catarrhalis; assay: Antimicrobial activity against Moraxella catarrhalis by broth microdilution/CLSI method; format: functional
# [2] = system: Streptococcus pneumoniae; assay: Antibacterial activity against Streptococcus pneumoniae by broth microdilution/CLSI method; format: functional
# [3] = system: Haemophilus influenzae; assay: Antimicrobial activity against Haemophilus influenzae by broth microdilution/CLSI method; format: functional
# [4] = system: Escherichia coli; assay: Antimicrobial activity against Escherichia coli tolC- by broth microdilution/CLSI method; format: functional
# [5] = system: Escherichia coli; assay: Antimicrobial activity against wild-type Escherichia coli Eco523 by broth microdilution/CLSI method; format: functional
# [6] = system: Staphylococcus aureus; assay: Antimicrobial activity against methicillin-sensitive Staphylococcus aureus by broth microdilution/CLSI method; format: functional
# [7] = system: Streptococcus pyogenes; assay: Antimicrobial activity against Streptococcus pyogenes by broth microdilution/CLSI method; format: functional
# [8] = target: DNA gyrase subunit B (Staphylococcus aureus, UniProt P0A0K8); assay: Inhibition of ATPase activity of Staphylococcus aureus GyrB
# Outline: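 IC50 was determined against S. aureus GyrB in the routine screening assay. The enzyme concentration limits resolution below 10 nM.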
# [9] = Octanol-phosphate buffer distribution coefficient, log D of the compound at pH 7.4 by shake flask method; format: physicochemical
# [10] = Clearance in rat at 10 mg/kg, iv; format: ADME, organism-based; set-up: dose 10 mg/kg, route intravenous; details: in vivo
# [11] = Percentage unbound in human plasma; format: ADME, cell-free
# [12] = system: Staphylococcus aureus; assay: Antimicrobial activity against methicillin, quinolone-resistant Staphylococcus aureus by broth microdilution/CLSI method; format: functional
# [13] = Solubility of the compound; format: physicochemical
# [14] = Ratio of MIC for methicillin, quinolone-resistant Staphylococcus aureus to fraction unbound in human plasma; format: ADME
# [15] = Bioavailability in Wistar rat at 10 mg/kg, […]; format: ADME, organism-based; details: in vivo
# [16] = Clearance in CD1 mouse at 10 mg/kg, iv; format: ADME, organism-based; set-up: dose 10 mg/kg, route intravenous; details: in vivo
# [17] = target: T1, ATP-binding cassette sub-family C member 2 (Homo sapiens, UniProt Q92887); assay: Inhibition of ATPase activity of human MRP2 assessed as inorganic phosphate
# [18] = Clearance in Wistar rat at 10 mg/kg, iv; format: ADME, organism-based; set-up: dose 10 mg/kg, route intravenous; details: in vivo
# [19] = Dissociation constant, pKa of the compound; format: physicochemical
# [20] = Clearance in dog at 10 mg/kg, iv; format: ADME, organism-based, Canis lupus familiaris; set-up: dose 10 mg/kg, route intravenous; details: plasma
# [21] = target: T2, ATP-binding cassette sub-family C member 2 (Rattus norvegicus, UniProt Q63120); assay: Inhibition of ATPase activity of rat Mrp2 assessed as inorganic phosphate
# [22] = Percentage unbound in dog plasma; format: ADME, cell-free, Canis lupus familiaris
# [23] = Clearance in TR-negative Wistar rat at 10 mg/kg, iv; format: ADME, organism-based; set-up: dose 10 mg/kg, route intravenous; details: in vivo
# [24] = target: T2, ATP-binding cassette sub-family C member 2; assay: Stimulation of ATPase activity of rat Mrp2 assessed as inorganic phosphate
# [25] = target: T1, ATP-binding cassette sub-family C member 2; assay: Stimulation of ATPase activity of human MRP2 assessed as inorganic phosphate
# [26] = Percentage unbound in rat plasma; format: ADME, cell-free
# [27] = Percentage unbound in mouse plasma; format: ADME, cell-free
# [28] = Bioavailability in dog at 10 mg/kg, iv; format: ADME, organism-based, Canis lupus familiaris; details: plasma
# [29] = Moraxella catarrhalis, read-out: MIC
# [30] = Streptococcus pneumoniae, read-out: MIC
# [31] = Haemophilus influenzae, read-out: MIC
# [32] = Escherichia coli, read-out: MIC
# [33] = Escherichia coli, Eco523, read-out: MIC
# [34] = Staphylococcus aureus, read-out: MIC
# DNA gyrase subunit B, sequence (P0A0K8 whole entry): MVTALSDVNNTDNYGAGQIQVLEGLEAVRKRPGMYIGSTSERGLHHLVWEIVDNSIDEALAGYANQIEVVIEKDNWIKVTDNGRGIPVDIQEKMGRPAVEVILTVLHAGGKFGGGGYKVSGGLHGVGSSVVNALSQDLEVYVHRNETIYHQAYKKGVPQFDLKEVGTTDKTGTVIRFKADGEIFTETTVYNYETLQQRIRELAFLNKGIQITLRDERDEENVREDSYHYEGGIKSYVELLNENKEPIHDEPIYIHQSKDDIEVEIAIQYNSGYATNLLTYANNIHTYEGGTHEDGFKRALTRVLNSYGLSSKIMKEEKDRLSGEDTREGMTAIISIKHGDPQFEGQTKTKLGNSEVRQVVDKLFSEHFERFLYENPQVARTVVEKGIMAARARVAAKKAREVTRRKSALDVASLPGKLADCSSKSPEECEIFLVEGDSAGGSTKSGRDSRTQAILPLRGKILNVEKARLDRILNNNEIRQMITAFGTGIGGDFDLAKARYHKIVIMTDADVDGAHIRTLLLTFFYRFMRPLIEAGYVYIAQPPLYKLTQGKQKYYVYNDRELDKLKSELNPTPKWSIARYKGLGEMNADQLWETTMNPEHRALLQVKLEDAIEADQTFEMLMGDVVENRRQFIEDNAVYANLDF
# T1 sequence (Q92887 whole entry): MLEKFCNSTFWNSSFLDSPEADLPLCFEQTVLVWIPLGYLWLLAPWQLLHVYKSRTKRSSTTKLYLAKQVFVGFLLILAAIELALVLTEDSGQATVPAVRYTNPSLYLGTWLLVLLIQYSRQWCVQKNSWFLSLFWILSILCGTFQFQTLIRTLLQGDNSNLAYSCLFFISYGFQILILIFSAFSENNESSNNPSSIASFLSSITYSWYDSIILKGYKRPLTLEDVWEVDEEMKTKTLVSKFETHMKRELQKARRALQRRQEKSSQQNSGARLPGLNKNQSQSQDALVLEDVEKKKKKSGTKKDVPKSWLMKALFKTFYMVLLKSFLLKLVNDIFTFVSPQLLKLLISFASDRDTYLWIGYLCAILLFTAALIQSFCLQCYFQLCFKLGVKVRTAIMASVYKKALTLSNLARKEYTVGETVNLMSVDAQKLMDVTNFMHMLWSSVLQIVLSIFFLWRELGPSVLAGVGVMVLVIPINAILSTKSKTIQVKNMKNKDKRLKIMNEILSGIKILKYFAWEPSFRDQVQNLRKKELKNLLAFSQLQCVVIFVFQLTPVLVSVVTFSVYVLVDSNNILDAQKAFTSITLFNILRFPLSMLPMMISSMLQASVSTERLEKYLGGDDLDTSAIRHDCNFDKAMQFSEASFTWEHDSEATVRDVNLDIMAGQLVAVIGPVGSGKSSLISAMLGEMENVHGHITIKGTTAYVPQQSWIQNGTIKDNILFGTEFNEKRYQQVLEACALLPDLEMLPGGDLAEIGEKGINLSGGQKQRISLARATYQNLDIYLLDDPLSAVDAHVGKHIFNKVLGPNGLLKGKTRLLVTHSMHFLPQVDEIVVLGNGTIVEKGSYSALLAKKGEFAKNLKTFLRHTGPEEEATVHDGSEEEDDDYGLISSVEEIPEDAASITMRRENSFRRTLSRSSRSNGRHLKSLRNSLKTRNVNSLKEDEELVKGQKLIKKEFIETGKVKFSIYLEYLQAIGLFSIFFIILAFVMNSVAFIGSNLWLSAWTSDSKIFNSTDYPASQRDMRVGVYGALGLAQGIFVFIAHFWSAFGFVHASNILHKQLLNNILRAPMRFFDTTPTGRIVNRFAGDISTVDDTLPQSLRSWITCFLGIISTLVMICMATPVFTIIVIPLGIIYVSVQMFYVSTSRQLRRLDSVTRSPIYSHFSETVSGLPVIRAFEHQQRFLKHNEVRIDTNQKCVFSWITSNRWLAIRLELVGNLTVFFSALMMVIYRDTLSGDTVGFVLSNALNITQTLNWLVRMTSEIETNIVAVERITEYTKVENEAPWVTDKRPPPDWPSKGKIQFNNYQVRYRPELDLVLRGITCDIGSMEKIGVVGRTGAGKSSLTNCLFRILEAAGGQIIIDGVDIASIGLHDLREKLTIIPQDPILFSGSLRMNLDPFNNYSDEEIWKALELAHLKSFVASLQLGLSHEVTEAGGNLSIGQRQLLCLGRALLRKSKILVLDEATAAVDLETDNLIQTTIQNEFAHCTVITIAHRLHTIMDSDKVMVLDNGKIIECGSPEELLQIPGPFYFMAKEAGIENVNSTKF
# T2 sequence (Q63120 whole entry): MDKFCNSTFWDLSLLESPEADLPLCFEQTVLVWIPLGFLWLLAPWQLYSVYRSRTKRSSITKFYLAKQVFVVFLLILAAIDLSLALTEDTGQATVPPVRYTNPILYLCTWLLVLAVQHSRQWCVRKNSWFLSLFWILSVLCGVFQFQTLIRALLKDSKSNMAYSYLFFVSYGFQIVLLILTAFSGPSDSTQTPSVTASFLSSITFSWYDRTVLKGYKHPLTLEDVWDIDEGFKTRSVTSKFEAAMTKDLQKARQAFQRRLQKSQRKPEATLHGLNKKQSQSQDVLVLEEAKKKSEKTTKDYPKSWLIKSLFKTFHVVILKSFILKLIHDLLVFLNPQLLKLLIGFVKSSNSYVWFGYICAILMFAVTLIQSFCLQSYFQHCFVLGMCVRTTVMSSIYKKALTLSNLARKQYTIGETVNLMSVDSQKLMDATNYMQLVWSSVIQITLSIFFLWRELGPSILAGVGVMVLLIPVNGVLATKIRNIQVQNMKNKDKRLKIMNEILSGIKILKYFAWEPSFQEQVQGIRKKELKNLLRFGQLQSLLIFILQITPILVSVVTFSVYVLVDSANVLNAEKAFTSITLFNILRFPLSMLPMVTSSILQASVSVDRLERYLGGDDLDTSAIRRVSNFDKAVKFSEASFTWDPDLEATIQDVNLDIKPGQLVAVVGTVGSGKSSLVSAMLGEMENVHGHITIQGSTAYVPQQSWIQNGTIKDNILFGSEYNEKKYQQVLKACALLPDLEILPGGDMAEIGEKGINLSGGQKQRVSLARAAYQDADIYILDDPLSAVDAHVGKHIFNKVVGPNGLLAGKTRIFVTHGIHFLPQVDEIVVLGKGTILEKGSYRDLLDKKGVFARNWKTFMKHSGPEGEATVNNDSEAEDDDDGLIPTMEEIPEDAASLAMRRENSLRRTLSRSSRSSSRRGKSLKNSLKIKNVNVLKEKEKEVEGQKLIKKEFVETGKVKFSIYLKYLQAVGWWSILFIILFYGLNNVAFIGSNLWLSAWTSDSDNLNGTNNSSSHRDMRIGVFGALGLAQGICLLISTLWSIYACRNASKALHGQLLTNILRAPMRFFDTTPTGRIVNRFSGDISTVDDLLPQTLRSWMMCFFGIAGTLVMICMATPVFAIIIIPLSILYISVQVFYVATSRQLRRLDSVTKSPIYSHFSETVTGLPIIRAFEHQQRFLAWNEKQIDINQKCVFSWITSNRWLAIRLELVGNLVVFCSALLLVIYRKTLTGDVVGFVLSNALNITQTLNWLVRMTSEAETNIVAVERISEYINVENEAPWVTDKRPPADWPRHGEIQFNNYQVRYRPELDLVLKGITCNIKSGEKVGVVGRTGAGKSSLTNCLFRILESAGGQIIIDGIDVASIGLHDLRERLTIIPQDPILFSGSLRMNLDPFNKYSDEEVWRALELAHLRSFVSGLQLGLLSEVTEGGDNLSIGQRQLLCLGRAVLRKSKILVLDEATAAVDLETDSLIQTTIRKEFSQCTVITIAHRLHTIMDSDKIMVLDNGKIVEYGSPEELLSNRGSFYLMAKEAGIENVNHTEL
SMILES,"MIC [1, 29] [µg/mL]","MIC [2, 30] [µg/mL]","MIC [3, 31] [µg/mL]","MIC [4, 32] [µg/mL]","MIC [5, 33] [µg/mL]","MIC [6, 34] [µg/mL]",MIC [7] [µg/mL],IC50 [8] [nM],logD [9],clearance [10] [mL/min/kg],fraction unbound [11],"MIC [12, 34] [µg/mL]",solubility [13] [µM],Ratio [14],also measured
CO[C@H]1CN(c2nc(CN3CCOCC3)c(C(=O)O)s2)CC[C@H]1NC(=O)c1[nH]c(C)c(Cl)c1Cl (racemic),1,0.25,4,> 8,0.13,2,0.25,< 10,1.4,0.25,0.057,2,> 1000,35,
CO[C@H]1CN(c2nc(C(=O)NCC3OCCO3)c(C(=O)O)s2)CC[C@H]1NC(=O)c1[nH]c(C)c(Cl)c1Cl,0.013,0.04,0.1,0.79,> 8,0.063,0.02,< 10,0.76,33,0.028,0.1,940,3.6,
COCn1ccnc1-c1nc(N2CC[C@@H](NC(=O)c3[nH]c(C)c(Cl)c3Cl)[C@@H](OC)C2)sc1C(=O)O,< 0.06,< 0.06,0.5,0.25,16,< 0.06,< 0.06,< 10,0.24,27,0.071,,170,< 0.9,
CO[C@H]1CN(c2ncc(C(=O)O)s2)CC[C@H]1NC(=O)c1[nH]c(C)c(Cl)c1Cl,,,,,,,,< 10,,52,0.071,,,7,MIC [1]: 0.031 µg/mL; MIC [2]: 0.016 µg/mL; MIC [3]: 0.18 µg/mL; MIC [4]: 0.18 µg/mL; MIC [5]: 64 µg/mL; bioavailability [15]: 6.7%; clearance [16]: 99 mL/min/kg; MIC [6]: 0.32 µg/mL; IC50 [17]: > 200000 nM; clearance [18]: 34 mL/min/kg; pKa [19]: 3.6; clearance [20]: 26 mL/min/kg; IC50 [21]: > 200000 nM; fraction unbound [22]: 0.22; MIC [12]: 0.5 µg/mL; clearance [23]: 9.1 mL/min/kg; EC50 [24]: 38000 nM; EC50 [25]: 71000 nM
CO[C@H]1CN(c2nc(C(=O)NC3COC(C)(C)OC3)c(C(=O)O)s2)CC[C@H]1NC(=O)c1[nH]c(C)c(Cl)c1Cl,0.008,0.016,0.16,0.76,14,< 0.06,0.016,< 10,1.2,38,0.036,,> 1000,< 1.8,
CO[C@H]1CN(c2nc(-c3cnccn3)c(C(=O)O)s2)CC[C@H]1NC(=O)c1[nH]c(C)c(Cl)c1Cl,0.008,0.007,0.13,0.5,> 8,0.031,0.01,< 10,1.2,2.7,0.039,0.018,540,0.46,fraction unbound [26]: 0.0715; fraction unbound [27]: 0.074; pKa [19]: 5.4; clearance [20]: 0.73 mL/min/kg; bioavailability [28]: 18%; fraction unbound [22]: 0.13
CO[C@H]1CN(c2nc(C(C)=O)c(C(=O)O)s2)CC[C@H]1NC(=O)c1[nH]c(C)c(Cl)c1Cl,0.02,0.02,0.15,0.26,30,0.063,0.02,< 10,0.36,9.3,0.019,0.063,890,3.7,
COCC(COC)(COC)NC(=O)c1nc(N2CC[C@@H](NC(=O)c3[nH]c(C)c(Cl)c3Cl)[C@@H](OC)C2)sc1C(=O)O,0.008,0.016,0.15,1.3,29,0.031,0.016,< 10,1.9,18,0.047,0.031,720,0.66,
CO[C@H]1CN(c2nc(C(=O)O)cs2)CC[C@H]1NC(=O)c1[nH]c(C)c(Cl)c1Cl,0.05,0.2,0.1,0.1,> 8,0.2,0.035,< 10,0.25,49,0.022,0.32,930,15,
CO[C@H]1CN(c2nc(-c3cncc(OCCN(C)C)n3)c(C(=O)O)s2)CC[C@H]1NC(=O)c1[nH]c(C)c(Cl)c1Cl,,0.011,0.23,0.23,60,0.13,0.031,< 10,0.8,9.6,0.037,0.19,770,5.1,
CNC(=O)c1nc(N2CC[C@@H](NC(=O)c3[nH]c(C)c(Cl)c3Cl)[C@@H](OC)C2)sc1C(=O)O,0.011,0.016,0.14,0.3,18,0.063,0.013,< 10,1.3,14,0.02,0.063,56,3.15,
CO[C@H]1CN(c2nc3cccc(C(=O)O)c3s2)CC[C@H]1NC(=O)c1[nH]c(C)c(Cl)c1Cl,< 0.001,0.032,0.031,0.25,8,0.031,,< 10,1.7,60,< 0.01,0.031,< 1,> 31,
CO[C@H]1CN(c2nc(C(=O)NCC3(C)OCCO3)c(C(=O)O)s2)CC[C@H]1NC(=O)c1[nH]c(C)c(Cl)c1Cl,0.016,0.016,0.11,0.5,11,0.063,0.016,< 10,1,34,0.032,0.084,620,2.6,
CO[C@H]1CN(c2nc(-c3nc(C)no3)c(C(=O)O)s2)CC[C@H]1NC(=O)c1[nH]c(C)c(Cl)c1Cl,< 0.06,< 0.06,0.13,0.5,32,0.13,< 0.06,< 10,0.07,110,0.015,0.13,630,8.7,
COc1cc(OC)nc(-c2nc(N3CC[C@@H](NC(=O)c4[nH]c(C)c(Cl)c4Cl)[C@@H](OC)C3)sc2C(=O)O)n1,0.016,0.016,0.25,1,32,0.025,0.016,< 10,1.7,6.3,0.036,0.05,,1.4,
CO[C@H]1CN(c2nc(-c3ccncn3)c(C(=O)O)s2)CC[C@H]1NC(=O)c1[nH]c(C)c(Cl)c1Cl,< 0.06,< 0.06,0.12,0.5,16,< 0.06,< 0.06,< 10,1.7,3.8,0.042,0.031,350,0.74,
CO[C@H]1CN(c2nc(C)c(C(=O)O)s2)CC[C@H]1NC(=O)c1[nH]c(C)c(Cl)c1Cl,0.008,0.013,0.072,0.25,> 8,0.031,< 0.008,< 10,1.2,26,0.018,0.053,450,2.9,
